# Beta2AR agonist – beta2AR agonists driving receptor internalization, primary screen, cell-based, FAP fluorogen, flow cytometry | response, % (no concentration beside the values) | Beta-2 adrenergic receptor (Homo sapiens), P07550 | actives 0.43% (n = 340,000) | Am2.2-beta2AR cells;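 active = response above a set limit, near 3 SD of response in nonfluorescent compounds, cut at about 42% in these data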
# APJ agonist – agonists of human apelin receptor APJ, primary screen, CHO-K1 cells, PathHunter beta-arrestin, luminescence | P35414 | 0% DMSO wells, 100% apelin | activation, % at 20 µM | actives 0.11% (n = 330,000) | AID 2520, 2010;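 active = activation more than six SD over the plate average, tested at 20 µM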;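 also: 0% = DMSO alone and 100% = apelin-13 at 10 nM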
#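 Assay system – PathHunter CHO-K1 APJ (AGTRL-1) beta-arrestin reporter cells · Compound – one dose, 20 µM compound, 1% DMSO · Timing – compound 90 min 25 °C, reagent 1 h · Measured by – luminescence from split beta-galactosidase complementation, Galacton Star/Emerald II substrate · Measure – beta-arrestin recruitment to APJ as agonist activity, luminescent signal · Benchmarks – DMSO vs Apelin-13 10 nM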
# APJ antag – antagonists of human apelin receptor APJ, primary screen, CHO-K1 cells, beta-arrestin complementation, luminescence | P35414 | inhibition, % at 20 µM | actives 0.32% (n = 330,000) | AID 2521, 2010;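 active = inhibition above about 40% at 20 µM, limit read from the data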;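 also: cells challenged with 10 nM apelin-13 agonist together with compound; plate controls were apelin-13 plus DMSO wells for no effect and DMSO wells lacking apelin-13 for full effect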
# CCR6 antagonist – CCR6 receptor antagonists, primary screen, cell-based, CHO-K1, luminescence, beta-arrestin, uHTS. AID 493098, 2011. inhibition, % at 20 µM. actives 0.49% (n = 340,000). C-C chemokine receptor type 6 (Homo sapiens), P51684. CHO-K1 CCR6 PathHunter beta-arrestin, CCL20-stimulated;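 active = compounds whose inhibition of the agonist-driven luminescence signal at 20 µM reaches about 50%, limit read from the data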;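 also: cells stimulated with CCL20 at 14 nM final; plate controls were DMSO with CCL20 for no effect and DMSO without agonist for full effect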
# EBI2 block – EBI2 receptor antagonists, beta-arrestin recruitment, primary screen, cell-based, luminescence, 7a,25-OHC stimulation, uHTS; G-protein coupled receptor 183 (Homo sapiens), P32249; 7a,25-OHC stimulated; inhibition, % at 5 µM; actives 0.81% (n = 360,000); AID 651636, 2012; in the data active = inhibition above about 38%;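 also: enzyme fragment complementation signal reports receptor beta-arrestin coupling in cells; 0% = agonist plus DMSO wells and 100% = wells without agonist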
# CXCR6 inh – CXCR6 receptor inhibitors, primary screen, cell-based, beta-arrestin, luminescence, CHO-K1 PathHunter, 1536-well | inhibition, % at 20 µM | actives 0.36% (n = 360,000) | C-X-C chemokine receptor type 6 (Homo sapiens), O00574; in the data active = inhibition above about 34%, passing the limit was not always enough;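 also: antagonist mode with CXCL16 agonist at 10 nM final; 0% = 10 nM CXCL16 with DMSO and 100% = unstimulated wells without agonist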
# Target sequence (O00574 whole entry, looked up): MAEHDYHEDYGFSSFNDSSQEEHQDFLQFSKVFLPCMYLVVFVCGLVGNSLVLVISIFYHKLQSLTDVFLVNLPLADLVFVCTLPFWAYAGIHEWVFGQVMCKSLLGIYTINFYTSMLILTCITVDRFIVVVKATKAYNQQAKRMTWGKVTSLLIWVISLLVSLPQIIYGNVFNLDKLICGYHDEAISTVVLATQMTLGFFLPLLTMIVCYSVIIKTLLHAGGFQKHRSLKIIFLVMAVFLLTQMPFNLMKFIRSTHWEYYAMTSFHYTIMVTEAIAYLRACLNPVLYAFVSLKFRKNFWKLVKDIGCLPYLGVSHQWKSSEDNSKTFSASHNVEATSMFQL
# APJ antag confirm – APJ antagonists blocking beta-arrestin recruitment, confirmation, cell-based, luminescence, single concentration, uHTS hits. shares compounds with APJ antag. inhibition, % at 20 µM. antagonist mode. AID 2766, 2010. actives 66% (n = 950); in the data active = inhibition above about 50%
# B2AR ag CP1 – beta2AR agonists via receptor internalization, confirmation, cell-based, FAP fluorogen, flow cytometry, single point, cherry pick 1; Am2.2-beta2AR cells, FAP surface receptor; stronger effect = lower value; shares compounds with Beta2AR agonist; percent response (surface receptor), % at 10 µM; actives 25% (n = 1,100);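 active = surface receptor percent response at or below 58%, roughly 3 SD from nonfluorescent compounds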
# FAP fluor counter – flagged in Am2.2 fluorescence counterscreen for beta-2AR agonists | AID 588765 | calls only at 10 µM | Am2.2 cells, FAP fluorogen flow cytometry; stronger effect = lower value | shares compounds with Beta2AR agonist | 1,100 tested, under 10 active;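 active = percent response below a set limit in fluorescence channel 1 and below 50% in channel 8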
# CXCR6 antag conf – CXCR6 receptor antagonists, confirmation, cell-based, single concentration, beta-arrestin, luminescence. shares compounds with CXCR6 inh. CHO-K1 CXCR6 PathHunter beta-arrestin. inhibition, % at 20 µM. actives 65% (n = 700). AID 602409, 2012;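 active = mean inhibition over four retests above 40%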;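 also: receptor stimulated with 10 nM CXCL16 agonist; beta-galactosidase fragment complementation upon beta-arrestin recruitment to receptor; plate controls were CXCL16 plus DMSO for no effect and DMSO without CXCL16 for full effect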
# Starred values were filed as active, the others as inactive; i = inactive; nt = no result given. An excerpt weighted towards active compounds, which were near 1.8% of everything screened.
SMILES,Beta2AR agonist,APJ agonist,APJ antag,CCR6 antagonist,EBI2 block,CXCR6 inh,others
CCOC(=O)[C@]12Cc3cc(Cl)ccc3[C@H]1N(C1CCCCC1)C(=O)c1cc(OC)ccc12,nt,nt,nt,nt,77*,42*,CXCR6 antag conf=47*
Cc1nc(N2CCN(Cc3ccc4c(c3)OCO4)CC2)[nH]c(=O)c1C,23,1,6,11,1,-2,
C=C1C(=O)O[C@@H]2C[C@@H](C)[C@@H]3C=CC(=O)[C@@]3(C)[C@@H](OC(=O)CC(=O)O[C@H]3[C@@H]4C(=C)C(=O)O[C@@H]4C[C@@H](C)[C@@H]4C=CC(=O)[C@]43C)[C@H]12,48*,-9,83*,98*,51*,92*,APJ antag confirm=115*;CXCR6 antag conf=100*
COC(=O)C1=C(c2cccc(OCc3ccccc3)c2)C[C@@H]2CC[C@H]1N2C(=O)NCc1cccc(F)c1,54*,-5,9,15,34,12,B2AR ag CP1=46*;FAP fluor counter=i
C=C1C(=O)O[C@@H]2C[C@@H](C)[C@@H]3C4OC4C(=O)[C@@]3(C)[C@@H](O)[C@H]12 (stereo not given in full),43*,2,42*,29,42,34,APJ antag confirm=42
OC(CNCc1ccccc1)c1ccc(Cl)cc1 (stereo not given),-2,nt,nt,-1,-2,3,B2AR ag CP1=98;FAP fluor counter=i
Cc1cc([N+](=O)[O-])c(Cl)cc1NC(=O)C(C)C,-2,-3,4,2,-6,-3,
CC(C)(OOC1(c2ccccc2)NC(=O)c2ccccc21)c1ccccc1 (stereo not given),nt,nt,nt,nt,1,8,
OC(c1cccc(Cl)c1)(c1cccc(Cl)c1)C1CN2CCC1CC2 (stereo not given),59*,-4,24,9,-9,3,B2AR ag CP1=90;FAP fluor counter=i
C=CCC1(CCCCC)C(=O)NC(=S)NC1=O,8,nt,nt,12,-3,5,
CC1(C)CC2CCC(O)C2C(CCO)N1 (stereo not given),7,nt,nt,8,-15,4,
CNCCc1ccccc1,nt,-2,0,nt,nt,nt,
CCOC(=O)c1c(C=O)c2ccccc2n1Cc1ccccc1,15,-2,0,18,-2,16,
CNCCC(Oc1ccc(C(F)(F)F)cc1)c1ccccc1 (stereo not given),9,nt,nt,39,nt,7,B2AR ag CP1=109;FAP fluor counter=i
COC(=O)C1=C(c2cccc(OCc3ccccc3)c2)C[C@@H]2CC[C@H]1N2C(=O)NCc1ccccc1,10,0,12,17,20,9,
COc1cc(/C=C/[N+](=O)[O-])ccc1OC(=O)c1cccnc1,25,4,59*,82*,-11,57*,APJ antag confirm=72*;CXCR6 antag conf=63*
CNc1ccc2oc(C[C@H]3O[C@@]4(CC[C@H]3C)O[C@H]([C@H](C)C(=O)c3ccc[nH]3)[C@H](C)C[C@H]4C)nc2c1C(=O)O,28,2,65*,55*,20,75*,APJ antag confirm=61*;CXCR6 antag conf=69*

# Source: PubChem BioAssay (several laboratories)
